Ten compounds from PubChem BioAssay can be followed below.

Assay [1] can be described thus: inhibitors of TNFa-induced NFkB p65 translocation, primary screen, imaging, HUVEC, MLSMR starter and 10KST1 sets (AID 438;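 active = inhibition above 20% together with a positive visual image hit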;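 note: compound added about 3h40 before a 20 min TNFalpha stimulation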;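 for inhibition: signal is the nuclear over cytoplasmic p65 intensity ratio per well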). To be noted: HUVEC TNFa-induced p65 nuclear translocation; cell count: measured here: nuclei count (cytotoxicity indicator), at 2.08 µM; inhibition: at 2 µM, stronger effect = higher value, 0% TNFa-plus-vehicle, 100% no-TNFa wells.
Assay [2] can be described thus: reduction of polyQ htt aggregates in cells – imaging, exon1htt(103Q)mCFP cells, high-content imaging, primary screen (AID 483;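 active = visual image review flags a hit and inhibition of aggregation exceeds 20%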;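 note: compound exposure lasted 3 days before fixation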;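 for nuclei count: percent of the per-plate median nuclei count of sample wells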). The note with it: exon1htt(103Q)mCFP cell line, aggregate imaging, at 2 µM; inhibition of aggregation: stronger effect = higher value; nuclei count: measured here: cell count, toxicity.
Assay [3] can be described thus: endothelial E-selectin expression blockers – imaging, HUVEC, immunofluorescence, MLSMR starter and 10KST1 sets, primary screen (AID 487;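 active = visually confirmed hit in the image check and inhibition above 20%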;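 for inhibition: signal is fraction of cell area covered by stained E-selectin grains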;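 for nuclei count: 100% = median nuclei count of all wells on the same plate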). The note with it: HUVEC TNFalpha-induced E-selectin immunofluorescence imaging, at 2 µM; inhibition: stronger effect = higher value; nuclei count: measured here: cell number, toxicity.
Assay [4] concerns the target Voltage-gated potassium channel subunit beta-2 (Rattus norvegicus) (UniProt P62483). As to the kind of experiment: inhibitors of rat Kvbeta2 reductase activity – biochemical, NADPH fluorescence, primary screen (AID 622;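 active = fluorescence slope higher than the sample average by over 3 SD, cut at about -0.22 in these data, passing the limit was not always enough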;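 note: slope of raw intensity against log time taken from 70 to 1610 s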). The note with it: recombinant KvBeta, 4-cyanobenzaldehyde reduction, at 10 µM, stronger effect = higher value.
Assay [5] has the same target. As to the kind of experiment: enhancers of rat Kvbeta2 NADPH turnover – biochemical, NADPH fluorescence, primary screen (AID 623;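 active = NADPH fluorescence slope more negative than the mean of all samples by about 3 SD, 99.7% confidence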;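 note: fluorescence intensity change per second fitted from 20 to 320 s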). To be noted: Recombinant KvBeta, NADPH fluorescence decrease slope, 10 min; at 10 µM; stronger effect = lower value.
The target of assay [6] is Muscarinic acetylcholine receptor M4 (Homo sapiens) (UniProt P08173). Briefly: M4-linked GIRK flux change, two-sided – cell-based, HEK293 M4/GIRK, thallium flux, BTC-AM, M4 allosteric agonist project, primary screen (AID 625;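 active = fluorescence slope after compound addition differing from the mean of all tested samples at 99.7% confidence, mostly higher but some lower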;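 note: thallium influx through GIRK channels coupled to M4 in HEK293 cells with BTC-AM dye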). The note with it: at 10 µM, actives lie on both sides. The essentials:
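Material: HEK293 cells with M4 receptor and GIRK channels; Times: cells overnight at 37 °C, BTC-AM loading 1 h, reads 2 min total; Technique: kinetic BTC-AM fluorescence sampled at 1 Hz, 10 s pre-addition baseline; Read-out basis: slope over 15–24 s of trace normalized to starting intensity; Controls: carbachol positive, DMSO negative.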

Assay [7] can be described thus: blockers of RIG-like receptor reporter activation – cell-based, Sendai virus stimulus, luciferase, 10K MLSCN set, TLR/RLR signaling modifier project, primary screen (AID 602276).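 Note: firefly luciferase from ISG56 promoter only with Renilla not read in this screen; 0% = Sendai virus plus DMSO and 100% = medium plus DMSO without virus.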 The note with it: HEK293 RL24 IRF3 luciferase reporter, at 10 µM, stronger effect = higher value. Background: A reporter such as luciferase makes a cellular process visible.
The nature of assay [8]: TLR3 IRF3 reporter activation blockers – cell-based, poly I:C stimulus, luciferase, 10K MLSCN set, primary screen (AID 602277;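 active = inhibition of the reporter signal at or above 50%; inactive = inhibition below 50%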). To be noted: HEK293-TLR3 RL24 IRF3 luciferase reporter, at 10 µM, stronger effect = higher value.

Each structure is given as a SMILES string. Calls of active or inactive are those of the source.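 Rule for the calls, unless noted: active = inhibition at or above 50% at 10 µM; inactive = inhibition below 50%.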

Muscarinic acetylcholine receptor M4 (Homo sapiens), sequence (P08173 whole entry, looked up): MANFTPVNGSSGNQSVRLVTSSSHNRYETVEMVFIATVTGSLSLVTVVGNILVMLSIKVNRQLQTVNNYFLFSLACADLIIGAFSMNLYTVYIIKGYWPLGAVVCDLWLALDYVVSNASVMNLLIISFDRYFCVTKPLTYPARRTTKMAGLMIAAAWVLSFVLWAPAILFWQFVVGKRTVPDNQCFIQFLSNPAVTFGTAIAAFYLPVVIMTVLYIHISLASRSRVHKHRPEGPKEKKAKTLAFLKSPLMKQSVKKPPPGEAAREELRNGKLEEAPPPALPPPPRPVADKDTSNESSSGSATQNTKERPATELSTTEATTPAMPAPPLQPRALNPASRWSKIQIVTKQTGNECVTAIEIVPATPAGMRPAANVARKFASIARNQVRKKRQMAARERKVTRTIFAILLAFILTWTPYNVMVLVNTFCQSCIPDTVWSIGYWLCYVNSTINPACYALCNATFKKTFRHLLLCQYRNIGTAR
Voltage-gated potassium channel subunit beta-2 (Rattus norvegicus), sequence (P62483 whole entry, looked up): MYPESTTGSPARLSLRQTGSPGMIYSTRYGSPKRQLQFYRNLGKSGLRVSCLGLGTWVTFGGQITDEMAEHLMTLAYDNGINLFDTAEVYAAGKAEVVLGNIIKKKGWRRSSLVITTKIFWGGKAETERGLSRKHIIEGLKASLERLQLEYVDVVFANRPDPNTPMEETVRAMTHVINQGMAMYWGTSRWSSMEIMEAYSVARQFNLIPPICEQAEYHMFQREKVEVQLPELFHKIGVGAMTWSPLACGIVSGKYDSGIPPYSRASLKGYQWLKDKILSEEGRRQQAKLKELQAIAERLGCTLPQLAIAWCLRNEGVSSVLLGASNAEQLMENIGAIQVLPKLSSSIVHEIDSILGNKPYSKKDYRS

In general, inhibition refers to the relative decrease from the control value, in per cent. For `CCCC(C)C(=O)Nc1ccc(C(N)=O)cc1` (stereo not given), the cell count in assay [1] is 668. Further, the inhibition in assay [1] is 0.5% (inactive); in assay [3], 22.4% (inactive); in assay [7], 11.2% (inactive); in assay [8], 13.5% (inactive). Further, the inhibition of aggregation in assay [2] was 1% (inactive). Further, the nuclei count was found to be 110% in assay [2] and 87% in assay [3]. Moreover, the results for the fluorescence slope in assay [4] and in assay [6] were -0.272 (inactive) and 0.00544 (inactive), respectively. In addition, the NADPH fluorescence slope in assay [5] is -3.2e-05 (inactive).
Consider `CCCC(=O)Nc1ccccc1NC(=O)CN(C)S(=O)(=O)c1ccc(C)cc1`, for which the cell count in assay [1] came out at 182. The inhibition is -6.3% (inactive) in assay [1], 20.2% (inactive) in assay [3], 1.42% (inactive) in assay [7] and 11.1% (inactive) in assay [8]. In addition, the inhibition of aggregation in assay [2] was -6.6% (inactive). The nuclei count in assay [2] stood at 81.6%; in assay [3], 83.4%. The values for the fluorescence slope in assay [4] and in assay [6] were -0.56 (inactive) and 0.00633 (inactive), respectively. Also, the NADPH fluorescence slope in assay [5] was -3e-05 (inactive).
On to `COc1ccc(NC(=O)Cn2nnc(-c3ccccc3N)n2)cc1OC`, for which the cell count in assay [1] turned out to be 656. The inhibition in assay [1] was -6.1% (inactive); in assay [3], -51.2% (inactive); in assay [7] it was 17.6% (inactive); in assay [8], 14.6% (inactive). Besides, the inhibition of aggregation in assay [2] was 19.9% (inactive). Besides, the figures for the nuclei count in assay [2] and in assay [3] were 100% and 121%, respectively. Further, the fluorescence slope is -0.595 (inactive) in assay [4] and 0.00531 (inactive) in assay [6]. The NADPH fluorescence slope in assay [5] is 1e-05 (inactive).
On to `CCN(CC)S(=O)(=O)N1CCC(C(=O)NCC2COc3ccccc3O2)CC1` (stereo not given), for which the cell count in assay [1] is 616. The inhibition in assay [1] is 17% (inactive); in assay [3] it was -27.8% (inactive); in assay [7] it was -4.12% (inactive); in assay [8], 1.83% (inactive). Also, the inhibition of aggregation in assay [2] is -12.4% (inactive). Moreover, the nuclei count came to 88.5% in assay [2] and 115% in assay [3]. For the same compound, the figures for the fluorescence slope in assay [4] and in assay [6] were -0.494 (inactive) and 0.00755 (inactive), respectively. For the same compound, the NADPH fluorescence slope in assay [5] was 2.9e-05 (inactive).
As for `O=C(c1ccccc1)c1ccc2nc[nH]c2c1`, the cell count in assay [1] came out at 762. Besides, the inhibition in assay [1] was -1.2% (inactive); in assay [3], -48.9% (inactive); in assay [7], -13.6% (inactive); in assay [8], -34.9% (inactive). The inhibition of aggregation in assay [2] is -14.8% (inactive). Also, the nuclei count in assay [2] was 94.7%; in assay [3], 128%. In addition, the results for the fluorescence slope in assay [4] and in assay [6] were -0.571 (inactive) and 0.00464 (inactive), respectively. For the same compound, the NADPH fluorescence slope in assay [5] is -3.1e-05 (inactive).
With `COc1ccccc1-c1noc(-c2cccnc2)n1`, the cell count in assay [1] was found to be 405. Also, the inhibition in assay [1] is 0% (inactive); in assay [3] it was -6.3% (inactive); in assay [7], -24.5% (inactive); in assay [8], -87.9% (inactive). Besides, in assay [2], the inhibition of aggregation was -5.9% (inactive). Moreover, the nuclei count stood at 106% in assay [2] and 125% in assay [3]. Besides, the fluorescence slope was -0.568 (inactive) in assay [4] and 0.00345 (inactive) in assay [6]. The NADPH fluorescence slope in assay [5] was -7.6e-05 (inactive).
Regarding `Cc1cc(C2C(C#N)=C(N)SC(N)=C2C#N)c(C)s1`, the cell count in assay [1] stood at 755. Further, the inhibition in assay [1] was -5% (inactive); in assay [3] it was -27.1% (inactive); in assay [7], 8.05% (inactive); in assay [8], 20.2% (inactive). In addition, the inhibition of aggregation in assay [2] was -30.7% (inactive). For the same compound, the nuclei count in assay [2] was found to be 102%; in assay [3] it was 130%. The fluorescence slope in assay [4] was -0.573 (inactive); in assay [6] it was 0.00245 (inactive). In addition, the NADPH fluorescence slope in assay [5] is -8.5e-05 (inactive).
As to `CCOC(=O)C1CCN(c2c(NCCCN(CC)c3ccccc3)c(=O)c2=O)CC1`, in assay [1], the cell count came to 266. In addition, the inhibition in assay [1] was 5.2% (inactive); in assay [3], -20.2% (inactive); in assay [7], 2.28% (inactive); in assay [8], 9.33% (inactive). For the same compound, the inhibition of aggregation in assay [2] was 8.3% (inactive). The results for the nuclei count in assay [2] and in assay [3] were 97.6% and 95.4%, respectively. Also, the fluorescence slope in assay [4] was -0.43 (inactive); in assay [6] it was 0.00476 (inactive). Besides, the NADPH fluorescence slope in assay [5] is -0.000398 (inactive).
Consider `O=C(C1CCC1)N1CCc2cc(S(=O)(=O)Nc3ccc4c(c3)OCO4)ccc21`, for which the cell count in assay [1] was 606. For the same compound, the inhibition in assay [1] was 10.1% (inactive); in assay [3], 3.5% (inactive); in assay [7] it was 7.48% (inactive); in assay [8], 13.6% (inactive). The inhibition of aggregation in assay [2] is 18.8% (inactive). The nuclei count in assay [2] was determined as 92%; in assay [3], 137%. The figures for the fluorescence slope in assay [4] and in assay [6] were -0.391 (inactive) and 0.0066 (inactive), respectively. Besides, the NADPH fluorescence slope in assay [5] is -6.2e-05 (inactive).
With `COc1cc2c(cc1OC)C(c1cc(OC)c(OC)c(OC)c1)NCC2` (stereo not given), the cell count in assay [1] came out at 514. Also, the inhibition in assay [1] was 1.8% (inactive); in assay [3], -28.8% (inactive); in assay [7], 15.4% (inactive); in assay [8], 20.5% (inactive). In addition, the inhibition of aggregation in assay [2] was 10.4% (inactive). Further, the nuclei count stood at 104% in assay [2] and 102% in assay [3]. Moreover, the fluorescence slope in assay [4] is -0.546 (inactive); in assay [6] it was 0.00597 (inactive). Also, the NADPH fluorescence slope in assay [5] was -2.1e-05 (inactive).
